Measurements: publication PMC12657421 (International Journal of Pharmaceutics: X, 2025)

Experiments:
[1] = In vitro powder dissolution in pH 6.8 and pH 7.0 media; type: physicochemical
In short: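 60 mg emodin, or an equivalent amount of cocrystal, added to 900 mL of pH 6.8 or pH 7.0 medium at 37 °C with propeller at 100 rpm. Autosampled 1 mL at 10–720 min (nine points), centrifuged 13,400 rpm for 10 min, supernatant by HPLC. Run in triplicate.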

[2] = type: in vivo, Sprague Dawley rats
In short: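 Male SD rats (250 ± 20 g), acclimated one week, n = 6 per group, oral single dose. Plasma separated at 4 °C, stored −80 °C, acetonitrile-precipitated with chrysophanol internal standard and diluted with water. Emodin quantified by HPLC-MS/MS, C18 column at 40 °C, triple quadrupole.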

[3] = Equilibrium solubility, shake-flask method; type: physicochemical; details: pH 1.2, pH 4.5, pH 6.8, 37 °C
In short: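 Shake-flask method: excess solid stirred in 5 mL of water or pH 1.2, 4.5 or 6.8 buffer at 37 °C for 72 h. Samples were centrifuged, and the supernatant was assayed directly by HPLC using a modified Chinese Pharmacopoeia method.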

[4] = ref NIST (National Institute of Standards and Technology, n.d); cited from earlier work
[5] = male, Sprague Dawley, rat, plasma, po, 100 mg/kg

Apparent dissolution (detectability) [1] | AUC(0-inf) [2, 5] | AUC(0-t) [2, 5] | Cmax [2, 5] | MRT inf [2, 5] | MRT last [2, 5] | Tmax [2, 5] | half-life [2, 5] | CLz ([2]; rats, oral, EMO 100 mg/kg or equimolar cocrystal, plasma EMO, n = 6) | Solubility in purified water and three other media [3] | Structure (SMILES) | Sublimation enthalpy [4]
undetectability | 33400 ng·h/mL | 2370 ± 947 ng·h/mL | 274 ± 160 ng/mL | 5.9 ± 5.41 h | 10.3 ± 1.94 h | 11 ± 1.67 h | 4.13 ± 1.97 h | 4 ± 3 mL/h/kg | negligible solubility | Cc1cc(O)c2c(c1)C(=O)c1cc(O)cc(O)c1C2=O [EMO, Emodin] | –
– | – | – | – | – | – | – | – | – | – | Cc1nc(C)c(C)nc1C [TMP, Tetramethylpyrazine] | 22.6 kcal/mol
